# Experimental data of several laboratories.
# Histone acetyltransferase KAT6B: Histone acetyltransferase KAT6B (Homo sapiens, UniProt Q8WYB5)
# KDR: Vascular endothelial growth factor receptor 2 (KDR, Homo sapiens, UniProt P35968)
# PIK3CB: Phosphatidylinositol 4,5-bisphosphate 3-kinase catalytic subunit beta isoform (PIK3CB, Homo sapiens, UniProt P42338)
# PIK3CA: Phosphatidylinositol 4,5-bisphosphate 3-kinase catalytic subunit alpha isoform (PIK3CA, Homo sapiens, UniProt P42336)
SMILES,target,assay,conditions,IC50 [µM]
N#Cc1ccc(COC[C@H]2O[C@@H](n3c(NCc4ccc(Cl)c(Cl)c4)nc4c(N)ncnc43)[C@H](O)[C@@H]2O)cc1,"Transient receptor potential cation channel subfamily M member 7 (Trpm7, Mus musculus, UniProt Q923J1)",calcium signal,,0.3
CCOc1ccccc1S(=O)(=O)NC(=O)c1cc2c(OC)cc(OC)cc2o1,Histone acetyltransferase KAT6B,"enzyme activity, inhibitor, TR-FRET",,0.309
COc1ccc2[nH]c(C(=O)Nc3nc(CC(=O)O)cs3)cc2c1,KDR,"enzyme activity, inhibitor, ELISA",,0.921
COc1cc2ncnc(Nc3ccc4c(c3)/C(=C/c3cccc(Cl)c3)C(=O)N4C)c2cc1OC,PIK3CB,"enzyme activity, inhibitor, ADP detection",,0.11
CC(=O)Nc1ccc(Oc2nnc(-c3ccc(Cl)cc3)c3ccccc23)cc1,KDR,"cell-free assay, inhibitor",,0.548
O=C(NS(=O)(=O)c1ccccc1-c1ccccc1)c1cc2ccc(OCCO)cc2o1,Histone acetyltransferase KAT6B,"enzyme activity, inhibitor, TR-FRET",,5.94
Cc1nc(Nc2ccc3c(c2)/C(=C/c2ccccc2Cl)C(=O)N3)c2ccccc2n1,PIK3CB,"enzyme activity, inhibitor, ADP detection",,0.0902
CN(C)C(=O)CN1CCN(c2cnc3c(cc(C(=O)NCc4ccc(Cl)cc4)c(=O)n3CC(=O)N3CC(C)(F)C3)n2)C1=O,"DNA polymerase catalytic subunit (Human cytomegalovirus, UniProt P08546)","enzyme activity, inhibitor",,0.328
Cc1coc2c1C(=O)C(=O)c1c-2ccc2c1CCCC2(C)CO (stereo not drawn),"NADPH oxidase 5 (NOX5, Homo sapiens, UniProt Q96PH1)","enzyme activity, inhibitor",,5.2
COc1cc2ncnc(N(C)c3ccc4c(c3)/C(=C/c3cccc(Cl)c3)C(=O)N4C)c2cc1OC,PIK3CA,"enzyme activity, inhibitor, ADP detection",,> 1
CNC(=O)c1cnc(Nc2ccccc2C)c(NC(=O)c2cc(F)cc(C(F)(F)F)c2)c1,"Phosphatidylinositol 4,5-bisphosphate 3-kinase catalytic subunit alpha isoform (PIK3CA, Homo sapiens, UniProt P42336, H1047R)","enzyme activity, inhibitor",with preincubation,0.334
Cc1nc(N(C)c2ccc3c(c2)/C(=C/c2ccccc2Cl)C(=O)N3C)c2ccccc2n1,PIK3CA,"enzyme activity, inhibitor, ADP detection",,0.0534
COc1cc(C)c2cc(C(=O)NS(=O)(=O)c3ccc(Cl)cc3)oc2c1,Histone acetyltransferase KAT6B,"enzyme activity, inhibitor, TR-FRET",,0.237
c1ccc2c(c1)CCC[C@H]2Nc1nc2ccccc2[nH]1,"Transient receptor potential cation channel subfamily M member 7 (Trpm7, Mus musculus, UniProt Q923J1, F924W)",calcium signal,,5.12
CCOc1ccc2cc(C(=O)NS(=O)(=O)c3ccccc3-c3ccccc3)oc2c1,Histone acetyltransferase KAT6B,"enzyme activity, inhibitor, TR-FRET",,3.02
O=C(/C=C/c1ccc(O)c2oc(-c3ccc(O)c(O)c3)cc12)O[C@H](Cc1ccc(O)c(O)c1)C(=O)O,"YTH domain-containing protein 1 (Homo sapiens, UniProt Q96MU7)","ligand displacement, FP",,29
COc1cc(C)c2cc(C(=O)NS(=O)(=O)c3ccc(-c4ccccc4)cc3)oc2c1,Histone acetyltransferase KAT6B,"enzyme activity, inhibitor, TR-FRET",,0.161
Cc1nc(Nc2ccc3c(c2)C(C)(C)C(=O)N3)c2ccccc2n1,PIK3CA,"enzyme activity, inhibitor, ADP detection",,0.195
